Data taken from the EternaBench riboswitch data.

Test system: MS2 coat protein
Assay: apparent Kd, MS2 coat protein; higher = weaker binding; RNA-MaP array; FMN 200 µM where present
In short: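 Green signal from SNAP-549-labelled MS2 coat protein was normalised to red-channel RNA signal and to the median Fmax of control clusters. The protein was titrated from 0.7 or 1.5 nM, doubling to 3 µM, without and then with constant ligand, over designs transcribed by stalled E. coli RNA polymerase on Illumina sequencing-chip clusters, in 100 mM Tris-HCl pH 7.5, 80 mM KCl, 4 mM MgCl2, BSA, DTT, yeast tRNA and Tween-20. The apparent Kd is the median of filtered per-cluster binding-curve fits.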

[1] = designed as: OFF switch for flavin mononucleotide, no ligand
[2] = ligand present: flavin mononucleotide, designed as: OFF switch for flavin mononucleotide
[3] = designed as: ON switch for flavin mononucleotide, no ligand
[4] = ligand present: flavin mononucleotide, designed as: ON switch for flavin mononucleotide

Sequence	apparent Kd [1] [µM]	apparent Kd [2] [µM]	apparent Kd [3] [µM]	apparent Kd [4] [µM]
GGAUAGGACAGAGGAUAUACGGCUAGGAGAUACUAGCUACUAUUCCUCACAUGAGGAUCACCCAUGUAGAAGGCUGUCCUAUCG	0.0176	0.14		
UUCCGGCGUGUAGGAUAUGGAUCCGAUUAGGAUCCAGAAGGACAUGAGGAUCACCCAUGUACAUGUAAACAGUCAUCACCGGAU	0.00809	0.0402		
GCAGCGCAUGUAGGAUAUCGGUCAGUUUCUGAUCGAGAAGGACAUGAGGAUCACCCAUGUAAAUUACCGACUUUGUCGGGCUGC	0.0102	0.0392		
UAUUUAUAGCAAGGAUAUGAUUAUUAUUAUUUAUCAGAAGGUGCACAUGAGGAUCACCCAUGUUUUAUAUAUAAUAAUUUAAUU	0.113	0.0306		
AACUCACAUGAGGAUCACCCAUGUGAGGAUAUAUAAAUAUAUAUGUUAUUGUAUGUUUGUAGAAGGCGCGUGAU	0.0386	0.0431		
AGCUAGGUAGGAUAUGCGUAAAUGUCGAAAGACGUAUUGGGACAUGAGGAUCACCCAUGUAGAAGGAUCUAGCA	0.0393	0.0557		
UAAAUUAACAAGAAGGCUAACAUGAGGAUCACCCAUGUUGUACAUGGAUAUAGAGGAUAUUGCUAAUAUUUAUUUAUCAUAAUU	0.0218	0.0173		
UUUUUGUGAGGAUAUUAGUAGUAAAUAAAUAAAAUUAUUACUGAGAAGGCACAUGAGGAUCACCCAUGUUCCUU	0.0148	0.0681		
CUUAGGUGUACAUGAGGAUCACCCAUGUCCCUGGUCAUUAGACAGGAUAUAUGGGCGGUCGCUUCAUAGAAGGGUUAAAUGGGU			0.837	0.78
ACAGGAAACACAGGAUAUGAGCGAAAUAGAGACAUGAGGAUCACCCAUGUACCGUAGAGAACCGGUCAGAAGGGUGACUCCCGU			0.0254	0.0189
GGAGCACACAUUAACAUGAGGAUCACCCAUGUCAAUAGACAUGAGGAUAUGGAUCCGAAAAGGAUCCAGAAGGCAUGGUGCUCC			0.13	0.01
AAAGACAGACAUGAGGAUCACCCAUGUUACGAAGAUAAUGGGAGAAGGGCGAUUGCAAAGCAAUCGCAGGAUAUUCGUAUUGUC			0.0211	0.00893
GGGUACAUGAGGAUCACCCAUGUAACGUGGAUAAGCUAUAAUAGAAGGAUAAGAGGAGAUGAGGUAUAGGAUAUAUCAUGGGUG	0.0427	0.0171		
CGAGCUGCUGUGAGGAUAUACCUAUGGAUACAUGGGUAGAAGGCACAUGAGGAUCACCCAUGUCCUGCAGCUCG	0.0433	0.273		
AUACAUACAAAGUUACAUGAGGAUCACCCAUGUUUAUUGGGAAGAAGGGUAACAUUAUUAGAUGUAUAGGAUAUUUCACAAUUG			0.537	0.275
CCUUGGAUUGAGGAUAUAUGAACCUUUACGGUUGUAGAAGGCAGGACAUGAGGAUCACCCAUGUGGUGGCGCUC	1.28	1.01		
GGAUGACAAAGUCAUCCAUUACGAACAUGAGGAUCACCCAUGUAGGAUAUGCUUCACAAAGUGAAGCAGAAGGACAUGUGUCUU	0.0302	0.154		
AGUUUGUGAGGAUAUCCAAUAUAUGACAUGAGGAUCACCCAUGUUUCCACUCGUACCUCCGGAGAAGGCACUGCGA	0.0215	0.0229		
UAAAAUCAUGUAGGAUAUGCGUGGCGAAGCUAUGCAGAAGGACAUGAGGAUCACCCAUGUCUUACUGUGCGUACACAGUUAAAG	0.0167	0.0795		
AUGCUUCACACAGGAUAUACAUGAGGAUCACCCAUGUGUCCACCGUAGCUGACACGAGCUACGCGGUAGAAGGGUGUGAAGCAU	0.018	0.0333		
AAGAAGUUAGGAUAUGCAUGGCGGGACUUGCGUCGUGGCGUGCAGAAGGAACAUGAGGAUCACCCAUGUAAAGA	0.0291	0.0183		
ACAAGAUCAGGAUAUACAUGAGGAUCACCCAUGUUUAUCAAAAAAGGGCUUUCUUAAUGUAGAAGGGAUCUUGU	0.0845	0.0641		
AUAAGUGAAAGCUAAAGAUUAGCCGAGGAUAUACAUGAGGAUCACCCAUGUAAGGGUCGCCUUCUGUAGAAGGCGGCGGUCUAG	0.0405	0.0765		
